According to ChEMBL document CHEMBL4311940, “Design, Synthesis, and Biological Evaluation of 4-Methyl Quinazoline Derivatives as Anticancer Agents Simultaneously Targeting Phosphoinositide 3-Kinases and Histone Deacetylases” (J Med Chem, 2019):

What was measured:
[1] = Toxicity in po dosed ICR mouse assessed as maximum tolerated dose; type: organism-based; conditions: in vivo
In short: (§1)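 Male ICR mice, 6−8 weeks old, given one dose; vehicle 0.5% cmc with Tween 80 for oral dosing, saline for intraperitoneal dosing. Clinical signs observed and body weights recorded for 7 consecutive days after dosing to set the maximum tolerated dose.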

[2] = Mutagenicity in Salmonella typhimurium TA100 at 5 to 500 ug/plate in presence of s9 mix by Ames test; type: toxicity, subcellular; conditions: salmonella enterica subsp. enterica serovar typhimurium
In short: (§2)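 Plate incorporation method at 5, 50 and 500 μg/plate, with and without S9 activation. At least three plates per dose, incubated 72 h at 37 °C, revertants counted. Mean revertants compared with vehicle and positive controls.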

[3] = Mutagenicity in Salmonella typhimurium TA1535 at 5 to 500 ug/plate in absence of s9 mix by Ames test; type: toxicity; conditions: salmonella enterica subsp. enterica serovar typhimurium; in short: as §2
HCT-8 = experiment: Antiproliferative activity against human HCT8 cells after 96 hrs by MTT assay; type: functional, cell-based; conditions: HCT-8, 96 h
HCT-116 [4] = experiment: Induction of cell cycle arrest in human HCT116 cells assessed as accumulation at G1 phase at 100 to 500 nM after 24 hrs by propidium iodide/RNase staining-based FACS analysis; type: functional
In short: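 HCT116 cells cultured overnight in 6-well plates, exposed to compound at various concentrations for 24 h; FxCycle PI/RNase staining and flow cytometry for cell cycle phase distribution.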

MCF7 = experiment: Antiproliferative activity against human MCF7 cells after 96 hrs by MTT assay; type: functional, cell-based; conditions: MCF7, 96 h
[5] = Tmax in ICR mouse at 3 mg/kg, iv measured after 0.033 to 24 hrs by LC/MS/MS analysis; type: ADME, organism-based; conditions: in vivo
In short: (§3)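 Male-unspecified ICR mice, 3 per group iv (3 mg/kg in 10% DMSO/saline) and 5 per group po (30 mg/kg in 0.5% cmc/0.3% Tween 80). Blood sampled 0.033 (iv) or 0.083 (po) to 24 h. Plasma extracted with acetonitrile, analysed by LC/MS/MS; noncompartmental analysis.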

[6] = Mutagenicity in Salmonella typhimurium TA100 at 5 to 500 ug/plate in absence of s9 mix by Ames test; type: toxicity; conditions: salmonella enterica subsp. enterica serovar typhimurium; in short: as §2
[7] = Cmax in ICR mouse at 3 mg/kg, iv measured after 0.033 to 24 hrs by LC/MS/MS analysis; type: ADME, organism-based; design: dose 3 mg/kg, route intravenous; conditions: in vivo
In short: (§4)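 ICR mice; iv 3 mg/kg in 10% DMSO/saline (3 mice/group), blood at 0.033, 0.083, 0.25, 0.5, 1, 2, 4, 8, 12, 24 h; po 30 mg/kg as 0.5% cmc/0.3% Tween 80 suspension (5 mice/group), blood at 0.083–24 h. Plasma extracted with acetonitrile, LC/MS/MS; parameters by noncompartmental analysis.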

HCT-116 [8] = experiment: Induction of apoptosis in human HCT116 cells assessed as early apoptotic cells at 100 nM after 48 hrs by Annexin V-FITC/propidium iodide staining-based flow cytometric analysis (reference value: 1.33%); type: functional
[9] = Clearance in ICR mouse at 3 mg/kg, iv measured after 0.033 to 24 hrs by LC/MS/MS analysis; type: ADME, organism-based; conditions: in vivo; in short: as §4
[10] = Toxicity in ip dosed ICR mouse assessed as maximum tolerated dose; type: organism-based; conditions: in vivo; in short: as §1
[11] = Oral bioavailability in ICR mouse at 30 mg/kg measured after 0.083 to 24 hrs by LC/MS/MS analysis; type: ADME, organism-based; conditions: in vivo; in short: as §3
[12] = Mutagenicity in Salmonella typhimurium TA1535 at 5 to 500 ug/plate in presence of s9 mix by Ames test; type: toxicity, subcellular; conditions: salmonella enterica subsp. enterica serovar typhimurium; in short: as §2
THP-1 = experiment: Antiproliferative activity against human THP1 cells after 96 hrs by MTT assay; type: functional, cell-based; conditions: THP-1, 96 h
MDA-MB-453 = experiment: Antiproliferative activity against human MDA-MB-453 cells after 96 hrs by MTT assay; type: functional, cell-based; conditions: MDA-MB-453, 96 h
[13] = Drug concentration in human HCT116 cells assessed per million cells at 25 uM after 1 hr by LC/MS/MS analysis; type: ADME, cell-based; conditions: hct-116, 1 h
In short: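 HCT116 cells seeded overnight, exposed 1 h to 25 μM compound in 4 wells, washed three times with PBS; one well trypsinized for cell count, three scraped, sonicated, acetonitrile-extracted, LC/MS/MS; nmol per million cells = concentration × total volume / cell number.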

K562 = experiment: Antiproliferative activity against human K562 cells after 96 hrs by MTT assay; type: functional, cell-based; conditions: K562, 96 h
[14] = target: Phosphatidylinositol 4,5-bisphosphate 3-kinase catalytic subunit gamma isoform (Homo sapiens, UniProt P48736); experiment: Inhibition of recombinant human His-tagged PIK3CG expressed in baculovirus expression system using PIP2 as substrate incubated for 1 hr by ADP-glo assay
Chain of Phosphatidylinositol 4,5-bisphosphate 3-kinase catalytic subunit gamma isoform (P48736 whole entry, canonical isoform): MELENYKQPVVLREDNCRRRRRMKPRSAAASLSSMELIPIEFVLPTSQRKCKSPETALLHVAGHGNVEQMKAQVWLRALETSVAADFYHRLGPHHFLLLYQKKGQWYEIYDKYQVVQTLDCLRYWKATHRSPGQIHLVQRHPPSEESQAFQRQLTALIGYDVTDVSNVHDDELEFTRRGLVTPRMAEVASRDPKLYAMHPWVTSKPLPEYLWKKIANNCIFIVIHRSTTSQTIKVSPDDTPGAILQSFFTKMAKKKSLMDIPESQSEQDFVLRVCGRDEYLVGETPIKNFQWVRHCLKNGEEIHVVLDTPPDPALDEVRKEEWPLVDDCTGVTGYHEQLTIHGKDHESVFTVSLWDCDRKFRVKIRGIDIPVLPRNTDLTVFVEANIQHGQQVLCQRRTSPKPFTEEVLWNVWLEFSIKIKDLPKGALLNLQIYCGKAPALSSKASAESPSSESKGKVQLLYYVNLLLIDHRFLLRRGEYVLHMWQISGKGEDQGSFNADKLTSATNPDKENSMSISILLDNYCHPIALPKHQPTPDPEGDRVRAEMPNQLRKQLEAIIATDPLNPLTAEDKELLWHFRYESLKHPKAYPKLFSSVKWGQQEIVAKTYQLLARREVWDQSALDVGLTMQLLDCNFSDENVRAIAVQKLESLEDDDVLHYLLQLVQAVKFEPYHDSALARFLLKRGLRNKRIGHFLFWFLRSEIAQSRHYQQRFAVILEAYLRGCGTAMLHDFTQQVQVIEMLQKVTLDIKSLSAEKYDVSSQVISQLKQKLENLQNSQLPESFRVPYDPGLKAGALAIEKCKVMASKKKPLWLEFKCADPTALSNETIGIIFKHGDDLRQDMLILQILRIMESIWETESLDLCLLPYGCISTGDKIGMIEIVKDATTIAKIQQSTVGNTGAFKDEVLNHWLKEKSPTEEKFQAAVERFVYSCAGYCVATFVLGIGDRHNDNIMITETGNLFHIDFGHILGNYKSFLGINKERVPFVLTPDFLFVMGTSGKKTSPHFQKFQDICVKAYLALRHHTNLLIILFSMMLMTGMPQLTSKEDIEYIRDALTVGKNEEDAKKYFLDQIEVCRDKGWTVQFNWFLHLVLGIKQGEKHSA
In short: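 Recombinant PI3Kβ, -γ or -δ, serially diluted compound, PIP2 substrate and ATP combined in kinase buffer. Incubated 1 h at room temperature in the dark, then stopped with ADP-Glo reagent. Luminescence read after kinase detection reagent; IC50 by curve fitting.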

HCT-116 [15] = experiment: Induction of apoptosis in human HCT116 cells after 48 hrs by Annexin V-FITC/propidium iodide staining-based flow cytometric analysis; type: functional, cell-based
[16] = Mutagenicity in Salmonella typhimurium TA102 at 5 to 500 ug/plate in absence of s9 mix by Ames test; type: toxicity; conditions: salmonella enterica subsp. enterica serovar typhimurium; in short: as §2
Histone deacetylase 4 = Histone deacetylase 4 (Homo sapiens, UniProt P56524); experiment: Inhibition of recombinant human full length HDAC4 expressed in baculovirus infected Sf9 insect cells using Ac-peptide as substrate preincubated for 15 mins followed by substrate addition and measured after 1 hr
Chain of Histone deacetylase 4 (P56524 whole entry, canonical isoform): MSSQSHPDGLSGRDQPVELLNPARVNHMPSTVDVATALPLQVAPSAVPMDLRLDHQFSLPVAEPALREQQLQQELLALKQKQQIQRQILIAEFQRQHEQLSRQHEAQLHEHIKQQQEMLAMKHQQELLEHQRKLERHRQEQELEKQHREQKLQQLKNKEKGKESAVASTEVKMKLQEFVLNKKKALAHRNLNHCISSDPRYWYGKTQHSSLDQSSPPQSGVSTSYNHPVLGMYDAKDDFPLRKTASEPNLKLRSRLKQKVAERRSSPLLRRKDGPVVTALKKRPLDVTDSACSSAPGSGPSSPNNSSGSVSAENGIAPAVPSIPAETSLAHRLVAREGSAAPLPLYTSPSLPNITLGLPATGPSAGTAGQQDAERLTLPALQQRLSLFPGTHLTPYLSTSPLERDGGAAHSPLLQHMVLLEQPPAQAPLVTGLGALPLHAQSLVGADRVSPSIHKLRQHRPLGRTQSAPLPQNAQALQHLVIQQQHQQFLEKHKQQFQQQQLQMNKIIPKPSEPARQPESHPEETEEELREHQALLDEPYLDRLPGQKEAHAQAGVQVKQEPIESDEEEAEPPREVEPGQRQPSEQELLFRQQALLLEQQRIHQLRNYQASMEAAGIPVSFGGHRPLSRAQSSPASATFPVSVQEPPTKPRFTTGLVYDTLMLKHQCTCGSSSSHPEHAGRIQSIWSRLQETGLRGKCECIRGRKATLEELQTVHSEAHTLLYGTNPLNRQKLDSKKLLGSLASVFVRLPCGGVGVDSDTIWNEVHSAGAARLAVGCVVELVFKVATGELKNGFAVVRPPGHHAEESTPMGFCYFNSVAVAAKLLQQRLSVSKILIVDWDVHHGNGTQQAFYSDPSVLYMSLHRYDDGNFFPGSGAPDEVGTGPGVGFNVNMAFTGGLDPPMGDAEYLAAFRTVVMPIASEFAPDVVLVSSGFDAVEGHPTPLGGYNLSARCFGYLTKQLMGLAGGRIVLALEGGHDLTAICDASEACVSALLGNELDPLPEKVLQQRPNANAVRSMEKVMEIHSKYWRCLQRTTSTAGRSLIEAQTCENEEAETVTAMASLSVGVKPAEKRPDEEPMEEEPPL
In short: (§5)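 Recombinant HDAC isoforms mixed with serially diluted compound in assay buffer for 15 min at room temperature. Ac-peptide substrate then added and incubated 1 h at room temperature. Signal read on a plate reader; IC50 by curve fitting.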

Histone deacetylase 8 = Histone deacetylase 8 (Homo sapiens, UniProt Q9BY41); experiment: Inhibition of recombinant human full length C-terminal His-tagged HDAC8 expressed in baculovirus infected Sf9 insect cells using Ac-peptide as substrate preincubated for 15 mins followed by substrate addition and measured after 1 hr; in short: as §5
Chain of Histone deacetylase 8 (Q9BY41 whole entry): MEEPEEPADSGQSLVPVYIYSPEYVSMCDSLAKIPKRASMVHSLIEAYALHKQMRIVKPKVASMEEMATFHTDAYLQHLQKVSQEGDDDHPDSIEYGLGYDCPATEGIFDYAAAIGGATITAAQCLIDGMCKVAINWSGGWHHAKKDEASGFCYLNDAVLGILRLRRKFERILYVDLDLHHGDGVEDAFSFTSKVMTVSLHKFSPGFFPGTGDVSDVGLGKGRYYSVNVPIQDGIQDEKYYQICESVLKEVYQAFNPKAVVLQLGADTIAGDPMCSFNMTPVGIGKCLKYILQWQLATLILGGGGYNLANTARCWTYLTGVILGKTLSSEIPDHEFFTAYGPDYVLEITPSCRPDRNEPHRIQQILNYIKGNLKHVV

[17] = target: Serine/threonine-protein kinase mTOR (Homo sapiens, UniProt P42345); experiment: Inhibition of recombinant human N-terminal FLAG-tagged mTOR (1362 to end amino acids) using ULight-4E-BP1 as substrate incubated for 1 hr by LANCE Ultra assay
In short: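 mTOR protein, compound, ULight-4E-BP1 (Thr37/46) peptide and ATP in kinase buffer, 30 min at room temperature. LANCE detection buffer with EDTA and Eu-anti-phospho-4E-BP1 (Thr37/46) antibody added, then 1 h equilibration at room temperature. TR-FRET read; IC50 by curve fitting.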

Histone deacetylase 11 = Histone deacetylase 11 (Homo sapiens, UniProt Q96DB2); experiment: Inhibition of recombinant human full length HDAC11 expressed in baculovirus infected Sf9 insect cells using Ac-peptide as substrate preincubated for 15 mins followed by substrate addition and measured after 1 hr; in short: as §5
Chain of Histone deacetylase 11 (Q96DB2 whole entry): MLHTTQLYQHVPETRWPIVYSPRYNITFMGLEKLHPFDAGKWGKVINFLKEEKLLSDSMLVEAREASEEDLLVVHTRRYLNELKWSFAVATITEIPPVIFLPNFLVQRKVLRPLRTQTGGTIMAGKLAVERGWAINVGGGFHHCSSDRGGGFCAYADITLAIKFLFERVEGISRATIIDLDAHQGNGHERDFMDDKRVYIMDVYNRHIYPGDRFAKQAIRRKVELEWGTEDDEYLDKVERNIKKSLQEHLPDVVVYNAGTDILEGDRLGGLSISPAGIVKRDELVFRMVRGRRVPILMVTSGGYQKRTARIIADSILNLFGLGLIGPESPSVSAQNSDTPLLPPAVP

HCT-116 [18] = experiment: Induction of apoptosis in human HCT116 cells assessed as live cells at 500 nM after 48 hrs by Annexin V-FITC/propidium iodide staining-based flow cytometric analysis (reference value: 89.6%); type: functional
HCT-116 [19] = experiment: Induction of apoptosis in human HCT116 cells assessed as late apoptotic cells at 500 nM after 48 hrs by Annexin V-FITC/propidium iodide staining-based flow cytometric analysis (reference value: 3.87%); type: functional

| SMILES | MTD [1] [mg/kg] | Activity [2] | Activity [3] | IC50 (HCT-8) [nM] | Activity (HCT-116 [4]) | IC50 (MCF7) [nM] | Tmax [5] [min] | Activity [6] | Cmax [7] [ng/mL] | Activity (HCT-116 [8]) [%] | clearance [9] [mL/min/kg] | MTD [10] [mg/kg] | Activity [12] | IC50 (THP-1) [nM] | IC50 (MDA-MB-453) [nM] | Drug metabolism [13] | IC50 (K562) [nM] | IC50 [14] [nM] | Activity (HCT-116 [15]) | Activity [16] | also measured |
| --- | --- | --- | --- | --- | --- | --- | --- | --- | --- | --- | --- | --- | --- | --- | --- | --- | --- | --- | --- | --- | --- |
| COc1ncc(-c2cc(OCCCCCCC(=O)NO)c3ncnc(C)c3c2)cc1F | > 2000 | Non-Toxic | Non-Toxic | 320 | Dose-dependent effect | 2000 | 1.8 | Non-Toxic | 3050 | 6.56 | 90 | > 100 | Non-Toxic | 5400 | 300 | Metabolite_Detected | 6800 | 67 | Dose-dependent effect | Non-Toxic | bioavailability ([11]; ICR): 4.2%; IC50 (Histone deacetylase 4): > 1000 nM; IC50 (Histone deacetylase 8): 18 nM; IC50 [17]: 2860 nM; IC50 (Histone deacetylase 11): > 1000 nM; Activity (HCT-116 [18]): 67.9%; Activity (HCT-116 [19]): 10.3% |
| COc1ccc(-c2cc(OCCN(C)c3ncc(C(=O)NO)cn3)c3ncnc(C)c3c2)cn1 | > 2000 | Non-Toxic | Non-Toxic | 59 | Dose-dependent effect | 1100 | 1.8 | Non-Toxic | 417 | 16.8 | 352 | > 100 | Non-Toxic | 910 | 4 | Metabolite_Detected | 1200 | 467 | Dose-dependent effect | Non-Toxic | F [11]: 1.7%; IC50 (Histone deacetylase 4): 972 nM; IC50 (Histone deacetylase 8): 12 nM; IC50 [17]: 6260 nM; IC50 (Histone deacetylase 11): > 1000 nM; Activity (HCT-116 [18]): 43.8%; Activity (HCT-116 [19]): 24.4% |
